High-throughput results deposited in PubChem BioAssay by several laboratories.
TNAP act hiacc: increases human TNAP activity under high phosphate acceptor concentration; P05186; purified TNAP, CDP-star luminescence, 1 M DEA, 30 min; active compounds read high; 0 = EDTA background, 1 = DMSO-only activity; activation factor at 20 µM; 200,000 tested, under 10 active; AID 1136;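 active means activation factor at least 2 at 20 µM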
Target sequence (P05186 whole entry, looked up): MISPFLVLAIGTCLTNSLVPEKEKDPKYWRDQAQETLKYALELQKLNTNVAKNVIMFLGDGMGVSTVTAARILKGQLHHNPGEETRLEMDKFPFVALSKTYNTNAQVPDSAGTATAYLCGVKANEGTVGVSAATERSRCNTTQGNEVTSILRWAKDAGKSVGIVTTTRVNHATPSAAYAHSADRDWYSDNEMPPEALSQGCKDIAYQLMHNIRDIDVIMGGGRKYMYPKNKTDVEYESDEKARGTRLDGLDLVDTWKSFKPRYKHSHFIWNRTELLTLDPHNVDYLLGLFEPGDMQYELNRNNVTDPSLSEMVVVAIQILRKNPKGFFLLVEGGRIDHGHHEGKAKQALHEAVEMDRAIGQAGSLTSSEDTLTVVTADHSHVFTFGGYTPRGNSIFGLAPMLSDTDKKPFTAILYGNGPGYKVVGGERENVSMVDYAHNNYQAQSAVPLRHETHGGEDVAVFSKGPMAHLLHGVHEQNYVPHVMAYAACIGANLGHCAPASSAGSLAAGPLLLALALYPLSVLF
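Assay system: human TNAP; Input: enzyme diluted 1/800 final; Reagent: CDP-star luminogenic substrate at 100 µM final; Timing: 30 min, room temperature; Signal: luminescence; Evaluation: TNAP activation factor scaled between EDTA and DMSO control wells.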
bCat KO growth: beta-catenin-lacking colon tumor cell growth suppression; HCT116 beta-catenin knockout viability, CellTiter-Glo, 60 h; active compounds read low; AID 818; 1.5% of 140,000 active; viability, % at 10 µM;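 active means viability at or under a set limit, the compound median less 4 SD, cut at about 6% in these data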;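 further: 0% = Hyamine 1622 control at 20 µM and 100% = untreated cell control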
HCT116 PTEN-null: PTEN-deleted cell growth suppression | HCT116 PTEN-null viability, CellTiter-Glo, 60 h; active compounds read low | viability, % at 10 µM | 1.2% of 140,000 active | AID 827;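 active means viability at or below a set limit, 4 SD under the median of all tested compounds, cut at about 3.7% in these data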;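 further: PTEN knockout HCT116 line with beta catenin targeted HCT116 as companion control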
Lmaj promast: Leishmania major promastigote growth inhibition; Leishmania major promastigotes, resazurin fluorescence viability; inhibition, % at 10 µM; 9% of 200,000 active; AID 1063; in the data active means inhibition above about 50%;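 further: promastigotes grown with compound for 44 hours at 28 °C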
TNAP inh hi DEA: TNAP (human) inhibition, high acceptor; purified TNAP, CDP-star luminescence, 1 M DEA; P05186; inhibition, % at 20 µM; 0.03% of 200,000 active;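 active means over 50% inhibition of tissue-nonspecific alkaline phosphatase at 20 µM in the single-dose screen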;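 further: plate controls were DMSO wells for no effect and EDTA-quenched wells as full inhibition for full effect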
TNAP inh noacc: TNAP (human) inhibition, acceptor-free conditions; AID 1012; inhibition, % at 20 µM; purified TNAP, CDP-star luminescence, 30 min; 0.26% of 200,000 active; P05186;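 active means tissue-nonspecific alkaline phosphatase inhibition above about 50% at 20 µM in the single-dose screen, limit read from the data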;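 further: 0% = DMSO negative control and 100% = EDTA positive control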
Numbers without * were called inactive. Most compounds without a hit are left out; they make up all but 9.6% or so of the library.

What do the screens show for `CC1(C)OC(=O)C(=NNc2ccc(Br)cc2)C(=O)O1`?
TNAP act hiacc: 1; bCat KO growth: 78.5; HCT116 PTEN-null: 91.4; Lmaj promast: -8.0; TNAP inh hi DEA: 2.5; TNAP inh noacc: -3.0

Results for O=C(CSc1ncn[nH]1)NCCOc1ccccc1 ?
TNAP act hiacc: 1; bCat KO growth: 90.5; HCT116 PTEN-null: 109.0; Lmaj promast: 3.0; TNAP inh hi DEA: 3.6; TNAP inh noacc: 13.1

What do the screens show for `CCn1c(C)c2c(C)nnc(C)c2c1C`?
TNAP act hiacc: 0.9; bCat KO growth: 87.5; HCT116 PTEN-null: 100.8; Lmaj promast: 19.2; TNAP inh hi DEA: 5.8; TNAP inh noacc: -2.9

Results for Cc1sc(NC(=O)/C=C/c2ccc3c(c2)OCO3)nc1-c1ccccc1 ?
TNAP act hiacc: 1; bCat KO growth: 18.9; HCT116 PTEN-null: 13.4; Lmaj promast: 42.3; TNAP inh hi DEA: -1.3; TNAP inh noacc: -9.2

How did CNC(=S)/N=C/NOCc1c(Cl)cccc1Cl do in these assays?
TNAP act hiacc: 1; Lmaj promast: 43.1; TNAP inh hi DEA: -1.8; TNAP inh noacc: -5.0

Results for COc1ccc(/C=N/N=C2\SC(CC(=O)O)C(=O)N2c2ccccc2)cc1 (stereo unspecified) ?
TNAP act hiacc: 1.1; bCat KO growth: 93.4; HCT116 PTEN-null: 103.2; Lmaj promast: 39.4; TNAP inh hi DEA: -5.7; TNAP inh noacc: -5.6

Results for CCCCCNCc1ccc(OCc2ccc(Cl)nc2)c(OC)c1 ?
TNAP act hiacc: 1; bCat KO growth: 88.5; HCT116 PTEN-null: 79.0; Lmaj promast: 99.6*; TNAP inh hi DEA: -4.0; TNAP inh noacc: -5.5

How did CCN(CC)S(=O)(=O)c1cccc(C(=O)Nc2nc3cc4c(cc3s2)OCCO4)c1 do in these assays?
TNAP act hiacc: 1.1; bCat KO growth: 39.4; HCT116 PTEN-null: 54.3; Lmaj promast: 92.6*; TNAP inh hi DEA: -9.7; TNAP inh noacc: -10.5

What do the screens show for `Cc1ccccc1Nc1nc(N)nc(CN2CCN(Cc3ccc4c(c3)OCO4)CC2)n1`?
TNAP act hiacc: 1.1; Lmaj promast: -2.0; TNAP inh hi DEA: -7.1; TNAP inh noacc: -7.9

How did CN1C(=O)c2ccccc2N(C)C1c1ccc2c(c1)OCO2 (stereo unspecified) do in these assays?
TNAP act hiacc: 1.1; bCat KO growth: 98.1; HCT116 PTEN-null: 94.6; Lmaj promast: 16.2; TNAP inh hi DEA: -7.2; TNAP inh noacc: -15.6

Results for CCCCn1c2nc3ccccc3nc2c2c(=O)n(C(C)CC)cnc21 (stereo unspecified) ?
TNAP act hiacc: 1; bCat KO growth: 86.6; HCT116 PTEN-null: 82.7; Lmaj promast: 5.5; TNAP inh hi DEA: -4.4; TNAP inh noacc: 3.8

How did CCCn1c(SCC(=O)NCc2ccccc2)n[nH]c1=O do in these assays?
TNAP act hiacc: 1; Lmaj promast: -7.2; TNAP inh hi DEA: -1.3; TNAP inh noacc: -5.7

What do the screens show for `Cc1ccc(NC(=S)N(CCN(C)C)Cc2cc3cc(C)ccc3[nH]c2=O)cc1`?
TNAP act hiacc: 1; Lmaj promast: 44.2; TNAP inh hi DEA: -2.6; TNAP inh noacc: -3.3

What do the screens show for `CN1CCN(CC(O)COc2ccc(C34CC5CC(CC(C5)C3)C4)cc2)CC1` (stereo unspecified)?
TNAP act hiacc: 1; Lmaj promast: 100.4*; TNAP inh hi DEA: -4.9; TNAP inh noacc: -33.6

What do the screens show for `Cc1ccc([N+](=O)[O-])c(OCCCN2CCCCCC2)c1`?
TNAP act hiacc: 1; Lmaj promast: 98.5*; TNAP inh hi DEA: -2.8; TNAP inh noacc: -10.5

Results for O=C(c1cc(-c2ccccc2)on1)N1CCN(Cc2ccc3c(c2)OCO3)CC1 ?
TNAP act hiacc: 1; bCat KO growth: 84.8; HCT116 PTEN-null: 76.0; Lmaj promast: 90.1*; TNAP inh hi DEA: -2.8; TNAP inh noacc: -7.9

What do the screens show for `Cc1ccc(S(=O)(=O)Nc2ccccc2/C=N/c2nc3ccccc3n2C)cc1`?
TNAP act hiacc: 1; bCat KO growth: 76.7; HCT116 PTEN-null: 74.7; Lmaj promast: 7.9; TNAP inh hi DEA: -2.5; TNAP inh noacc: 15.5

How did COc1ccccc1NCC(=O)NNCC(=O)Nc1ccc(F)c(Cl)c1 do in these assays?
TNAP act hiacc: 1; Lmaj promast: 7.0; TNAP inh hi DEA: -2.5; TNAP inh noacc: -3.2

How did CCNC(=S)N(Cc1cc2cc(C)ccc2[nH]c1=O)C1CCCC1 do in these assays?
TNAP act hiacc: 1; bCat KO growth: 88.5; HCT116 PTEN-null: 98.1; Lmaj promast: 35.7; TNAP inh hi DEA: 1.3; TNAP inh noacc: -0.2
